Source: publication PMC6843717 (ACS Omega, 2019)
“And” between values parts separate entries of the source, which are not always exact repeats. Equal entries are not always repeated. Marks after values point to notes of the source that are not given here.

How the values were obtained:
[1] = test system: HER2-type mammary fat pad tumor; details: 10 mg/kg BW; immunocompromised mice; cited from earlier work
[2] = Stability of MBQ-167 in mouse liver; type: physicochemical; details: for postpreparative stability RE% / short term stability RE% / freeze–thaw stability RE% / long term stability RE%: liver; for postpreparative stability RE%: 8 h; for short term stability RE%: 3 h in an ice bucket; for freeze–thaw stability RE% / long term stability RE%: −80 °C; for freeze–thaw stability RE%: 3 cycles 24 h; for long term stability RE%: 90 days
How it was run: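 Spiked mouse tissue QCs (calibration 10–1000 ng/mL) quantified by SFC-MS/MS; RE% against nominal. Short-term: 15 and 950 ng/mL, 3 h in an ice bucket. Postpreparative: 15, 450 and 950 ng/mL, 8 h at 4 °C. Long-term: −80 °C for 90 days. Freeze–thaw: three 24 h cycles at −80 °C.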

[3] = Plasma pharmacokinetics after single IP or PO dose; type: in vivo, Balb/c mice
How it was run: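 Female BALB/c mice, 4–5 weeks old, acclimated 1 week. Single 10 mg/kg dose (0.1 mL in 12.5% ethanol/12.5% cremophor/75% PBS, pH 7.4), IP or oral gavage. Five mice per time point (0.08–12 h) bled by cardiac puncture into citrate. Plasma protein-precipitated and analysed by SFC-MS/MS (ESI+, m/z 339.1→179.9). λz by terminal log-linear regression; relative bioavailability PO vs IP.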

[4] = Tissue distribution after single IP or PO dose; type: in vivo, BALB/c mice; details: for MRT inf / Vd/F / concentration at 30 min / half-life / k el / tissue uptake / Tmax: 10 mg/kg; for Tmax / AUC0–t / Cl/F: mean ± SEM
How it was run: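 Same single 10 mg/kg IP or PO dosing in female BALB/c mice. Liver, heart, spleen, kidneys and lungs taken at 0.17, 0.5, 1 and 3 h (n = 5), saline-flushed and snap-frozen. Tissue homogenized 1:4 w/v in pH 7.4 saline, liquid–liquid extracted with internal standard, quantified by SFC-MS/MS. Localization index = tissue %ID/g over plasma %ID/mL; mean ± SEM.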

[5] = Stability of MBQ-167 in mouse plasma; type: physicochemical; details: for postpreparative stability RE%: 8 h; for short term stability RE%: 4 h at benchtop; for freeze–thaw stability RE% / long term stability RE%: −80 °C; for freeze–thaw stability RE%: 3 cycles 24 h
How it was run: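 Spiked mouse plasma QCs (calibration 1.5–1000 ng/mL) quantified by SFC-MS/MS after protein precipitation; RE% against nominal. Short-term: 2.5 and 950 ng/mL, 4 h at room temperature. Postpreparative: three QC levels (2.5, 450, 950 ng/mL) held at 4 °C. Long-term: −80 °C for 15 and 134 days. Freeze–thaw: three 24 h cycles at −80 °C.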

[6] = female, BALB/c, mouse, plasma, ip, 10 mg/kg
[7] = female, BALB/c, mouse, plasma, po, 10 mg/kg
[8] = plasma, intraperitoneal 10 mg/kg, mean ± SEM
[9] = female, BALB/c, mouse, heart, ip
[10] = female, BALB/c, mouse, heart, po
[11] = female, BALB/c, mouse, kidneys, ip
[12] = female, BALB/c, mouse, kidneys, po
[13] = female, BALB/c, mouse, liver, ip
[14] = female, BALB/c, mouse, liver, po
[15] = female, BALB/c, mouse, lungs, ip
[16] = female, BALB/c, mouse, lungs, po
[17] = female, BALB/c, mouse, spleen, ip
[18] = female, BALB/c, mouse, spleen, po

In the case of `CCn1c2ccccc2c2cc(-n3nncc3-c3ccccc3)ccc21` [MBQ-167], the “reduction of HER2-type mammary fat pad tumor growth” value [1] is listed as about 90%, the reduction of metastasis [1] is listed as ~90% and ~99% and the stability in tissues ([2]; incubation in an ice bucket for 3 h) is listed as “stable”. The “postpreparative stability RE%” value ([2]; spiked 15 ng/mL, 4 °C) was “–15%”, the “short term stability RE%” value ([2]; spiked 15 ng/mL) was 0.1% and the “freeze–thaw stability RE%” value ([2]; spiked 15 ng/mL) was 1.5%. For the same compound, the “long term stability RE%” value ([2]; spiked 15 ng/mL) was 6.5%, the “postpreparative stability RE%” value ([2]; spiked 950 ng/mL, 4 °C) was “–6.7%” and the “short term stability RE%” value ([2]; spiked 950 ng/mL) was “–12.2%”. The “freeze–thaw stability RE%” value ([2]; spiked 950 ng/mL) was “–3.2%”, the “long term stability RE%” value ([2]; spiked 950 ng/mL) was 9.2% and the “postpreparative stability in autosampler conditions” value ([2]; tissues, 4 °C) was 8 h. The “long-term stability at −80 °C” value ([2]; tissues, both low and high concentrations of quality control samples) was 90 days, the “freeze–thaw stability” value ([2]; tissues, three freeze–thaw cycles lasting 24 h) was “stable” and the “systemic clearance exceeds mean basal renal glomerular filtration rate in mice” value ([3]; GFR 12–18 mL/h) was about 10 fold. For the same compound, the “systemic clearance adjusted by F” value ([3]; PO administration) was 136.5 mL/h, the clearance ([3]; female, BALB/c, mouse, plasma, 10 mg/kg) was about 83.3 mL/min/kg and the AUC(0-t) [3, 6] was 1640 ± 291 ng·h/mL. It also gave a Cmax [3, 6] of 2970 ± 1380 ng/mL, an MRT inf [3, 6] of 1.9 ± 0.1 h and a Tmax [3, 6] of 0.22 ± 0.14 h. The concentration at 30 min [3, 6] was 840 ng/mL, the half-life [3, 6] was 2.17 ± 0.06 h and the AUC(0-t) [3, 7] was 585 ± 150 ng·h/mL. For the same compound, the Cmax [3, 7] was 619 ± 195 ng/mL, the MRT inf [3, 7] was 1.9 ± 0.1 h and the Tmax [3, 7] was 0.5 h. For the same compound, the half-life [3, 7] was 2.6 ± 0.2 h, the “time to elimination from plasma and tissues” value ([3]; following administration by both routes) was 6 to 8 h and the “drug remaining in the bloodstream” value ([3]; from apparent volume of distribution vs blood volume 1.5–2.0 mL) was “less than 1%”. The “plasma drug concentration lower after PO compared to IP” value ([3]; maximum plasma concentration, same dosage) was about 4.5 times, the “clearance rate as share of liver blood flow in the mouse” value ([3]; mouse, in vivo) was about 85% and the “F (relative bioavailability)” value ([3]; oral gavage relative to IP, 10 mg/kg, mean ± SEM) was 35% and 35 ± 3%. For the same compound, the Cl/F [3, 8] was 129 mL/h and 129 ± 24 mL/h, the Kel [3, 8] was 0.320 ± 0.009 h^–^1 and the Kel ([3]; plasma, oral gavage 10 mg/kg, mean ± SEM) was 0.27 ± 0.02 h^–^1. For the same compound, the Cl/F ([3]; plasma, oral gavage 10 mg/kg, mean ± SEM, 10 mg/kg) was 390 mL/h and 390 ± 111 mL/h, the MRT inf [4, 9] was 0.98 ± 0.01 h and the Vd/F [4, 9] was 0.334 ± 0.139 L. For the same compound, the concentration at 30 min [4, 9] was 797 ng/g, the half-life [4, 9] was 0.97 ± 0.12 h and the k el [4, 9] was 0.000206 s⁻¹. The tissue uptake [4, 9] was 0.4 ± 0.11 %ID/g, the Tmax ([4]; female, BALB/c, mouse, heart, ip, Tmax, IP 10 mg/kg) was 0.5 h and the MRT inf [4, 10] was 1.03 ± 0.05 h. The Vd/F [4, 10] was 0.674 ± 0.101 L, the half-life [4, 10] was 1.34 ± 0.03 h and the k el [4, 10] was 0.000144 s⁻¹. For the same compound, the tissue uptake [4, 10] was 0.22 ± 0.03 %ID/g, the Tmax ([4]; female, BALB/c, mouse, heart, po, Tmax, PO 10 mg/kg) was 0.5 h and the MRT inf [4, 11] was 2.12 ± 0.07 h. For the same compound, the Vd/F [4, 11] was 0.023 ± 0.012 L, the concentration at 30 min [4, 11] was 10500 ng/g and the half-life [4, 11] was 1.39 ± 0.08 h. The k el [4, 11] was 0.000139 s⁻¹, the tissue uptake [4, 11] was 6 ± 1.4 %ID/g and the MRT inf [4, 12] was 2.7 ± 0.5 h. The Vd/F [4, 12] was 0.188 ± 0.035 L, the half-life [4, 12] was 3.4 ± 0.9 h and the k el [4, 12] was 6.67e-05 s⁻¹. The tissue uptake [4, 12] was 1.6 ± 0.4 %ID/g, the MRT inf [4, 13] was 3.56 ± 0.83 h and the Vd/F [4, 13] was 0.07 ± 0.009 L. It also gave a concentration at 30 min [4, 13] of 4560 ng/g, a half-life [4, 13] of 2.24 ± 0.81 h and a k el [4, 13] of 0.000139 s⁻¹. It also gave a tissue uptake [4, 13] of 2.3 ± 0.2 %ID/g, a Tmax ([4]; female, BALB/c, mouse, liver, ip, Tmax, IP 10 mg/kg) of 0.5 h and an MRT inf [4, 14] of 5 ± 1 h. For the same compound, the Vd/F [4, 14] was 0.135 ± 0.108 L, the half-life [4, 14] was 1.9 ± 0.6 h and the k el [4, 14] was 0.000119 s⁻¹. It also gave a tissue uptake [4, 14] of 1.6 ± 0.7 %ID/g, a Tmax ([4]; female, BALB/c, mouse, liver, po, Tmax, PO 10 mg/kg) of 0.5 h and an MRT inf [4, 15] of 1.27 ± 0.06 h. For the same compound, the Vd/F [4, 15] was 0.201 ± 0.038 L, the half-life [4, 15] was 1.84 ± 0.24 h and the k el [4, 15] was 0.000108 s⁻¹. It also gave a tissue uptake [4, 15] of 0.72 ± 0.08 %ID/g, a Tmax ([4]; female, BALB/c, mouse, lungs, ip, Tmax, IP 10 mg/kg) of 0.5 h and an MRT inf [4, 16] of 0.89 ± 0.08 h. For the same compound, the Vd/F [4, 16] was 0.01 ± 0.004 L, the half-life [4, 16] was 0.89 ± 0.18 h and the k el [4, 16] was 0.000242 s⁻¹. It also gave a tissue uptake [4, 16] of 13 ± 5 %ID/g, a Tmax ([4]; female, BALB/c, mouse, lungs, po, Tmax, PO 10 mg/kg) of 0.5 h and an MRT inf [4, 17] of 2 ± 0.08 h. For the same compound, the Vd/F [4, 17] was 0.268 ± 0.135 L, the concentration at 30 min [4, 17] was 1620 ng/g and the half-life [4, 17] was 1.89 ± 0.11 h. For the same compound, the k el [4, 17] was 0.000103 s⁻¹, the tissue uptake [4, 17] was 0.81 ± 0.16 %ID/g and the MRT inf [4, 18] was 5.7 ± 0.2 h. For the same compound, the Vd/F [4, 18] was 0.535 ± 0.042 L, the half-life [4, 18] was 11 ± 3 h and the k el [4, 18] was 2.22e-05 s⁻¹. For the same compound, the tissue uptake [4, 18] was 0.26 ± 0.06 %ID/g, the “AUC0–t” value ([4]; heart, IP 10 mg/kg) was 0.46 ± 0.14 h %ID/g and the Cl/F ([4]; heart, IP 10 mg/kg) was 224 ± 66 mL/h. The “AUC0–t” value ([4]; heart, PO 10 mg/kg) was 0.22 ± 0.03 h %ID/g, the Cl/F ([4]; heart, PO 10 mg/kg) was 347 ± 44 mL/h and the “AUC0–t” value ([4]; kidneys, IP 10 mg/kg) was 16.3 ± 7.2 h %ID/g. For the same compound, the Cl/F ([4]; kidneys, IP 10 mg/kg) was 12 ± 7 mL/h, the “AUC0–t” value ([4]; kidneys, PO 10 mg/kg) was 2.5 ± 0.9 h %ID/g and the Cl/F ([4]; kidneys, PO 10 mg/kg) was 51 ± 25 mL/h. The “AUC0–t” value ([4]; liver, IP 10 mg/kg) was 3.9 ± 1.3 h %ID/g, the Cl/F ([4]; liver, IP 10 mg/kg) was 31 ± 13 mL/h and the “AUC0–t” value ([4]; liver, PO 10 mg/kg) was 4 ± 2 h %ID/g. For the same compound, the Cl/F ([4]; liver, PO 10 mg/kg) was 37 ± 23 mL/h, the “AUC0–t” value ([4]; lungs, IP 10 mg/kg) was 0.86 ± 0.20 h %ID/g and the Cl/F ([4]; lungs, IP 10 mg/kg) was 82 ± 26 mL/h. The “AUC0–t” value ([4]; lungs, PO 10 mg/kg) was 17 ± 7 h %ID/g, the Cl/F ([4]; lungs, PO 10 mg/kg) was 10 ± 6 mL/h and the Tmax ([4]; lungs, PO 10 mg/kg) was 0.28 ± 0.11 h. For the same compound, the “AUC0–t” value ([4]; spleen, IP 10 mg/kg) was 1.4 ± 0.5 h %ID/g, the Cl/F ([4]; spleen, IP 10 mg/kg) was 93 ± 42 mL/h and the “AUC0–t” value ([4]; spleen, PO 10 mg/kg) was 1.5 ± 0.2 h %ID/g. The Cl/F ([4]; spleen, PO 10 mg/kg) was 44 ± 16 mL/h, the “stability in plasma (±15% RSD, RE)” value ([5]; incubation at ambient temperature for four hours) was “stable” and the “postpreparative stability in autosampler conditions” value ([5]; plasma, 4 °C) was 8 h. The “long-term stability at −80 °C” value ([5]; plasma, high drug concentration) was 134 days, the “long-term stability at −80 °C” value ([5]; plasma, low drug concentration) was 15 days and the “postpreparative stability RE%” value ([5]; plasma, spiked 2.5 ng/mL, 4 °C) was 8.0%. For the same compound, the “short term stability RE%” value ([5]; plasma, spiked 2.5 ng/mL) was 4.0%, the “freeze–thaw stability RE%” value ([5]; plasma, spiked 2.5 ng/mL) was “–2.7%” and the “long term stability RE%” value ([5]; plasma, spiked 2.5 ng/mL, 15 days) was 12.6 ^b %. The “postpreparative stability RE%” value ([5]; plasma, spiked 950 ng/mL, 4 °C) was 15.2%, the “short term stability RE%” value ([5]; plasma, spiked 950 ng/mL) was “–0.5%” and the “freeze–thaw stability RE%” value ([5]; plasma, spiked 950 ng/mL) was “–1.2%”. The “long term stability RE%” value ([5]; plasma, spiked 950 ng/mL, 134 days) was “–1.0 ^d %” and the “freeze–thaw stability” value ([5]; plasma, three freeze–thaw cycles lasting 24 h) was “stable”.
